This is an account of results in ChEMBL document CHEMBL4619802, “Discovery and Characterization of Pure RhlR Antagonists against Pseudomonas aeruginosa Infections” (J Med Chem, 2020).

Test [1] deals with Pseudomonas aeruginosa. Description: Antibacterial activity against Pseudomonas aeruginosa assessed as bacterial growth at 100 uM incubated for 24 hrs relative to control. The format is functional. A digest of the protocol:
(§1)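 P. aeruginosa overnight culture (OD595 1.0) diluted 1:20 in AB medium (pH 7.5, 1% glucose, casamino acids, arginine) with compound, in borosilicate bottles, 37 °C for 24 h without shaking. Growth taken as OD595 of the suspended culture. Attached cells washed twice with PBS, stained with 0.1% crystal violet for 10 min, dye eluted in ethanol and read at 545 nm.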

In test [2] the target is T1, HTH-type quorum-sensing regulator RhlR (Pseudomonas aeruginosa (strain ATCC 15692 / PAO1 / 1C / PRS 101 / LMG12228)) (UniProt P54292).
T1 sequence (whole entry): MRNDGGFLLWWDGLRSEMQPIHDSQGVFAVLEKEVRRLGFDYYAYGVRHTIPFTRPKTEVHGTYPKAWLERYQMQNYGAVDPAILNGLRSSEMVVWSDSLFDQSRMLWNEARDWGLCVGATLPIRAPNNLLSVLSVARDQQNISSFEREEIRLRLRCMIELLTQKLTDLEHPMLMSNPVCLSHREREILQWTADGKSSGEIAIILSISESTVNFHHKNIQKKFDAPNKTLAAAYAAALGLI
Description: Modulation of RhlR in Pseudomonas aeruginosa assessed as biofilm formation at 10 uM incubated for 24 hrs under static condition by crystal violet staining based assay relative to control.

Test [3] concerns the target T1, HTH-type quorum-sensing regulator RhlR (Pseudomonas aeruginosa (strain ATCC 15692 / PAO1 / 1C / PRS 101 / LMG12228)). The test is described as follows: Agonist activity at Pseudomonas aeruginosa RhlR expressed in Escherichia coli DH5alpha assessed as relative protein activity at 100 uM incubated for 1.5 hrs by luminescence reporter gene assay relative to control. In general terms: In a reporter assay the amount or activity of a reporter protein is the signal.

Test [4] has the same target. The test is described as follows: Antagonist activity at Pseudomonas aeruginosa RhlR expressed in Escherichia coli DH5alpha assessed as relative protein activity at 100 uM incubated for 1.5 hrs in presence of N-butyryl-L-homoserine lactone by luminescence reporter gene assay relative to control. Also noted: scale not given: the % may be the effect or the level left. The method in brief:
(§2)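 E. coli DH5α sdiA mutant carrying RhlR and rhlA::lacZ plasmids, at OD595 0.3 in LB. Compound given with BHL (10 µM per footnote) and 0.4% arabinose, 37 °C for 1.5 h.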

Test [5] has the same target. The test is described as follows: Antagonist activity at RhlR in Pseudomonas aeruginosa assessed as rhamnolipid production at 100 uM incubated for 24 hrs by Orcinol staining based assay relative to control. Further details: scale not given: the % may be the effect or the level left.
Test [6] has the same target. The test is described as follows: Antagonist activity at RhlR in Pseudomonas aeruginosa assessed as rhamnolipid production at 10 uM incubated for 24 hrs by Orcinol staining based assay relative to control. Further details: scale not given: the % may be the effect or the level left.
Test [7] relates to Pseudomonas aeruginosa. Description: Antibacterial activity against Pseudomonas aeruginosa assessed as bacterial growth at 10 uM incubated for 24 hrs relative to control. The format is functional. The method in brief:
as §1

The target in test [8] is T1, HTH-type quorum-sensing regulator RhlR (Pseudomonas aeruginosa (strain ATCC 15692 / PAO1 / 1C / PRS 101 / LMG12228)). The test is described as follows: Modulation of RhlR in Pseudomonas aeruginosa assessed as biofilm formation at 100 uM incubated for 24 hrs under static condition by crystal violet staining based assay relative to control.
The target is the same in test [9]. Description: Agonist activity at Pseudomonas aeruginosa RhlR expressed in Escherichia coli DH5alpha assessed as relative protein activity at 1000 uM incubated for 1.5 hrs by luminescence reporter gene assay relative to control.
For test [10] the target is unchanged. The test is described as follows: Antagonist activity at Pseudomonas aeruginosa RhlR expressed in Escherichia coli DH5alpha assessed as relative protein activity at 10 uM incubated for 1.5 hrs in presence of N-butyryl-L-homoserine lactone by luminescence reporter gene assay relative to control. Further details: scale not given: the % may be the effect or the level left. A digest of the protocol: as §2

Calls of active or inactive are those of the source. The rule behind the calls is not given here.

Regarding `CCCC(O)CC(=O)/C=C/c1ccc(OC)cc1` (centres undefined), the outcome in the test with Pseudomonas aeruginosa [1] was inactive. Further, the result in test [2] was Active. Also, the values for the Activity in test [3] and in test [4] were 1% and 55%, respectively.
With `CCCC(O)CC(=O)CCc1ccc(F)cc1` (centres undefined), the Activity in [3] was 2%; in test [4], 51%.
Turning to `CCCCC(O)CC(=O)CCc1ccc(O)c(OC)c1` (centres undefined), the values for the Activity in [3] and in [4] were 2% and 62%, respectively.
As for `CCCC(O)CC(=O)/C=C/c1ccc(C)c(C)c1` (centres undefined), the results for the Activity in test [3] and in test [4] were 2% and 72%, respectively.
Consider `CCCC(O)CC(=O)/C=C/c1ccc(Cl)cc1` (centres undefined), for which the results for the Activity in test [3] and in test [4] were 1% and 64%, respectively.
With `CCCC(O)CC(=O)/C=C/c1ccc(O)cc1` (centres undefined), in the test with Pseudomonas aeruginosa [1], the outcome was inactive. Also, the result in [2] was Active. Moreover, the Activity turned out to be 1% in test [3] and 51% in test [4].
Take `CCCC(O)CC(=O)/C=C/c1ccc(O)c(OCC)c1` (centres undefined): the Activity in [3] amounted to 1%; in test [4], 91%.
For `CCCCC(O)C#Cc1ccc(F)c(F)c1` (racemic), in that order: 4% and 71%.
On to `CCCCCC(O)CCc1ccc(F)c(F)c1` (centres undefined), for which the results for the Activity in [3] and in test [4] were 5% and 61%, respectively.
For `CCCCCC(=O)C#Cc1ccc(F)c(F)c1`, the Activity in test [5] was found to be 58%; in test [6], 60%; in the test with Pseudomonas aeruginosa [1] it was 88%; with Pseudomonas aeruginosa [7] it was 100%; in test [8], 56%; in [9], 5%. Further, the Activity in test [2] amounted to 71%; in test [10], 39%; in [3] it was 3%; in test [4], 17%.
As for `CCCCCC(O)/C=C/c1ccc(F)c(F)c1` (centres undefined), the figures for the Activity in test [3] and in [4] were 5% and 55%, respectively.
With `CCCCCC(O)/C=C/c1ccc(O)c(OC)c1` (centres undefined), the figures for the Activity in test [3] and in [4] were 2% and 41%, respectively.
Regarding `CCCC(O)CC(=O)CCc1ccc(OC)cc1` (centres undefined), the Activity is 2% in test [3] and 71% in [4].
Take `CCCC(O)CC(=O)CCc1ccccc1` (centres undefined): the Activity in [3] was 4%; in test [4], 88%.
In the case of `CCCCCCCCC(O)CC(=O)CCc1ccc(O)c(OC)c1` (centres undefined), the outcome in the test with Pseudomonas aeruginosa [1] was inactive. Also, the result in test [2] was Active. Also, the values for the Activity in test [3] and in test [4] were 2% and 41%, respectively.
With `CCCC(O)CC(=O)CCc1ccc(Cl)cc1` (centres undefined), the figures for the Activity in test [3] and in test [4] were 2% and 69%, respectively.
Turning to `CCCC(O)CC(=O)/C=C/c1ccc(C)cc1` (centres undefined), the results for the Activity in test [3] and in [4] were 2% and 65%, respectively.
As to `CCCCC[C@@H](O)C#Cc1ccc(O)c(OC)c1`, in the test with Pseudomonas aeruginosa [1], the outcome was inactive. Also, the outcome in test [2] was Active. Further, the Activity in [3] came out at 3%; in test [4], 27%.
As for `CCCC(O)CC(=O)CCc1ccc(F)c(F)c1` (centres undefined), the Activity was 1% in test [3] and 49% in test [4].
Take `CCCCC(=O)C#Cc1ccc(F)c(F)c1`: the Activity in test [5] stood at 49%; in test [6], 59%; in the test with Pseudomonas aeruginosa [1] it was 89%; in the test with Pseudomonas aeruginosa [7] it was 100%; in test [8], 55%; in test [9] it was 6%. For the same compound, the Activity is 75% in test [2], 29% in test [10], 4% in test [3] and 16% in test [4].
As for `CCCC(O)CC(=O)CCc1ccc(O)cc1` (centres undefined), the Activity turned out to be 3% in test [3] and 64% in test [4].
Regarding `CCCC(O)CC(=O)/C=C/c1ccc(F)c(OC)c1` (centres undefined), the Activity stood at 1% in test [3] and 43% in test [4].
On to `CCCCCCC(O)CC(=O)CCc1ccc(O)c(OC)c1` (centres undefined), for which the results for the Activity in test [3] and in test [4] were 3% and 83%, respectively.
On to `CCCC(O)CC(=O)CCc1ccc(OC)c(OC)c1` (centres undefined), for which the Activity in [3] stood at 1%; in test [4], 94%.
For `CCCC(O)CC(=O)CCc1ccc(N(C)C)cc1` (centres undefined), the Activity turned out to be 1% in test [3] and 74% in [4].
`CCCCC[C@@H](O)C#Cc1ccc(F)c(F)c1`: the Activity stood at 3% in [3] and 72% in [4].
`CCCC[C@H](O)C#Cc1ccc(F)c(F)c1`: the Activity in test [3] amounted to 2%; in test [4], 64%.
Consider `CCCC(O)CC(=O)CCc1cccc(OC)c1` (centres undefined), for which the Activity in [3] was 2%; in [4], 90%.
For `CCCCC[C@H](O)C#Cc1ccc(F)c(F)c1`, in that order: 4% and 67%.
Take `CCCC(O)CC(=O)CCc1ccc(O)c(F)c1` (centres undefined): the Activity in [3] came out at 1%; in test [4], 73%.
Regarding `CCCCCC(O)C#Cc1ccc(O)c(OC)c1` (racemic), the result with Pseudomonas aeruginosa [1] was inactive. Besides, the result in [2] was Active. Also, the values for the Activity in [3] and in test [4] were 3% and 32%, respectively.
For the compound `CCCC(O)CC(=O)CCc1cc(F)cc(OC)c1` (centres undefined), the Activity amounted to 3% in test [3] and 85% in test [4].
For the compound `CCCC(O)CC(=O)CCc1ccc(C)cc1` (centres undefined), the Activity in test [3] came to 1%; in [4] it was 76%.
Consider `CCCCCC(O)/C=C\c1ccc(O)c(OC)c1` (centres undefined), for which the Activity in test [3] stood at 3%; in test [4], 79%.
For the compound `CCCCCC(O)CCc1ccc(O)c(OC)c1` (centres undefined), the Activity in test [3] is 2%; in [4] it was 45%.
`CCCC[C@@H](O)C#Cc1ccc(F)c(F)c1`: the figures for the Activity in test [3] and in [4] were 3% and 67%, respectively.
Regarding `CCCC(O)CC(=O)CCc1ccc(O)c(O)c1` (centres undefined), the Activity in test [3] was 2%; in [4], 47%.
Take `CCCC(O)CC(=O)CCc1cccc(O)c1` (centres undefined): the results for the Activity in test [3] and in [4] were 2% and 81%, respectively.
On to `CCCC(O)CC(=O)/C=C/c1ccc(F)cc1` (centres undefined), for which the Activity in test [3] was determined as 1%; in [4], 33%.
Consider `CCCC(O)CC(=O)CCc1ccc(O)c(OCC)c1` (centres undefined), for which the Activity in test [3] is 1%; in test [4], 98%.
For `CCCCCC(O)C#Cc1ccc(F)c(F)c1` (racemic), in that order: 3% and 74%.
As for `CCCC(O)CC(=O)/C=C/c1ccc(O)c(F)c1` (centres undefined), the Activity was 2% in test [3] and 60% in test [4].
On to `CCCC(O)CC(=O)CCc1ccc(C)c(C)c1` (centres undefined), for which the Activity in test [3] is 3%; in [4] it was 82%.
Consider `CCCCCC(=O)/C=C/c1ccc(O)c(OC)c1`, for which the Activity is 2% in [3] and 41% in test [4].
For the compound `CCCC(O)CC(=O)/C=C/c1ccccc1` (centres undefined), the results for the Activity in test [3] and in test [4] were 4% and 93%, respectively.
With `CCCC(O)CC(=O)/C=C/c1cccc(O)c1` (centres undefined), the figures for the Activity in test [3] and in [4] were 2% and 78%, respectively.
`CCCC(O)CC(=O)/C=C/c1cc(F)cc(OC)c1` (centres undefined): the Activity in [3] stood at 3%; in [4] it was 74%.
As for `CCCCCC(=O)C#Cc1ccc(O)c(OC)c1`, in the test with Pseudomonas aeruginosa [1], the outcome was inactive. Further, in test [2], the result was Active. In addition, the results for the Activity in test [3] and in test [4] were 3% and 29%, respectively.
In the case of `CCCCCCCC(O)CC(=O)CCc1ccc(O)c(OC)c1` (centres undefined), the figures for the Activity in [3] and in test [4] were 2% and 90%, respectively.
For `CCCC(O)CC(=O)/C=C/c1ccc(N(C)C)cc1` (centres undefined), in that order: 2% and 53%.
`CCCC(O)CC(=O)/C=C/c1ccc(OC)c(OC)c1` (centres undefined): the Activity in [3] worked out at 1%; in test [4], 69%.
Regarding `CCCCC[C@H](O)C#Cc1ccc(O)c(OC)c1`, the result in the test on Pseudomonas aeruginosa [1] was inactive. The result in test [2] was Active. Also, the Activity was found to be 3% in test [3] and 34% in [4].
Turning to `CCCCCC(=O)CCc1ccc(O)c(OC)c1`, the Activity in [3] came to 2%; in test [4], 49%.
On to `CCCC(O)CC(=O)CCc1ccc(F)c(OC)c1` (centres undefined), for which the results for the Activity in test [3] and in test [4] were 1% and 79%, respectively.
Consider `CCCCCCCCCC(O)CC(=O)CCc1ccc(O)c(OC)c1` (centres undefined), for which the outcome with Pseudomonas aeruginosa [1] was inactive. For the same compound, in test [2], the result was Active. Also, the Activity in test [3] was determined as 2%; in test [4], 36%.
With `CCCCCC(=O)CCc1ccc(F)c(F)c1`, the Activity in [3] came to 4%; in test [4] it was 55%.
